Assays:
Mus musculus [1] = test: Number of Plasmodium berghei infected mice died on day 10 at 40 mg/kg; format: functional
In short: (§1)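 Male mice infected with drug-sensitive P. berghei KBG 173; single subcutaneous dose given 3 days postinfection, five mice per dose; survival followed, with cure (C) meaning survival to 60 days postinfection and deaths 0–2 days after treatment scored as toxicity (T).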

Mus musculus [2] = test: Number of Plasmodium berghei infected mice died on day 29 at 640 mg/kg; format: functional; in short: as §1
Mus musculus [3] = test: Number of Plasmodium berghei infected mice died on day 10 at 160 mg/kg; format: functional; in short: as §1
Mus musculus [4] = test: Number of Plasmodium berghei infected mice died on day 13 at 640 mg/kg; format: functional; in short: as §1
Mus musculus [5] = test: (§2) Number of Plasmodium berghei infected mice died on day 8 at 160 mg/kg; format: functional
Mus musculus [6] = test: (§3) Number of Plasmodium berghei infected mice died on day 7 at 40 mg/kg; format: functional
Mus musculus [7] = test: Number of Plasmodium berghei infected mice died on day 8 at 40 mg/kg; format: functional; in short: as §1
Mus musculus [8] = test: Number of Plasmodium berghei infected mice died on day 24 at 640 mg/kg; format: functional; in short: as §1
Plasmodium falciparum [9] = test: In vitro antimalarial activity against chloroquine-resistant Plasmodium falciparum W2; format: functional, organism-based
Plasmodium falciparum [10] = test: Antimalarial activity against Plasmodium falciparum D6 in vitro.; format: functional, organism-based
Mus musculus [11] = test: Number of Plasmodium berghei infected mice died on day 18 at 160 mg/kg; format: functional; in short: as §1
Mus musculus [12] = test: Number of Plasmodium berghei infected mice died on day 9 at 160 mg/kg; format: functional; in short: as §1
Plasmodium falciparum [13] = test: Inhibition of hematin polymerization in Plasmodium falciparum; format: functional
Mus musculus [14] = test: Number of Plasmodium berghei infected mice died on day 14 at 640 mg/kg; format: functional; in short: as §1
Mus musculus [15] = test: (§4) Number of Plasmodium berghei infected mice died on day 12 at 640 mg/kg; format: functional; in short: as §1
Mus musculus [16] = test: Number of Plasmodium berghei infected mice died on day 26 at 160 mg/kg; format: functional; in short: as §1
Mus musculus [17] = test: Number of Plasmodium berghei infected mice died on day 11 at 160 mg/kg; format: functional
Mus musculus [18] = test: Number of Plasmodium berghei infected mice died on day 12 at 160 mg/kg; format: functional; in short: as §1
Mus musculus [19] = test: Number of Plasmodium berghei infected mice died on day 9 at 40 mg/kg; format: functional
Mus musculus [20] = test: Number of Plasmodium berghei infected mice died on day 22 at 640 mg/kg; format: functional; in short: as §1
Mus musculus [21] = test: Number of Plasmodium berghei infected mice died on day 13 at 40 mg/kg; format: functional; in short: as §1
Mus musculus [22] = test: Number of Plasmodium berghei infected mice died at 160 mg/kg; Curative; format: functional; in short: as §1
Mus musculus [23] = test: Number of Plasmodium berghei infected mice died on day 13 at 160 mg/kg; format: functional; in short: as §1
Mus musculus [24] = test: Number of Plasmodium berghei infected mice died on day 17 at 160 mg/kg; format: functional; in short: as §1
Mus musculus [25] = test: Number of Plasmodium berghei infected mice died on day 12 at 40 mg/kg; format: functional; in short: as §1
Mus musculus [26] = test: Number of Plasmodium berghei infected mice died at 640 mg/kg; Curative; format: functional; in short: as §1
Mus musculus [27] = test: Number of Plasmodium berghei infected mice died on day 18 at 640 mg/kg; format: functional; in short: as §1
Mus musculus [28] = test: Number of Plasmodium berghei infected mice died on day 16 at 640 mg/kg; format: functional; in short: as §1
Mus musculus [29] = test: Number of Plasmodium berghei infected mice died on day 20 at 640 mg/kg; format: functional; in short: as §1
Mus musculus [30] = test: Number of Plasmodium berghei infected mice died on day 14 at 160 mg/kg; format: functional; in short: as §1
Mus musculus [31] = test: as §3; format: functional; in short: as §1; remark: listed apart in the source
Mus musculus [32] = test: (§5) Number of Plasmodium berghei infected mice died on day 6 at 40 mg/kg; format: functional; in short: as §1
Mus musculus [33] = test: (§6) Number of Plasmodium berghei infected mice died on day 6 at 160 mg/kg; format: functional; in short: as §1
Plasmodium falciparum [34] = test: In vitro inhibition of hematin polymerization in Plasmodium falciparum; format: functional
Mus musculus [35] = test: Number of Plasmodium berghei infected mice died on day 7 at 640 mg/kg; format: functional; in short: as §1
Mus musculus [36] = test: Number of Plasmodium berghei infected mice died on day 7 at 160 mg/kg; format: functional; in short: as §1
Mus musculus [37] = test: Number of Plasmodium berghei infected mice died on day 15 at 40 mg/kg; format: functional; in short: as §1
Mus musculus [38] = test: Number of Plasmodium berghei infected mice died on day 16 at 40 mg/kg; format: functional; in short: as §1
Mus musculus [39] = test: Number of Plasmodium berghei infected mice died at 40 mg/kg; Curative; format: functional; in short: as §1
Mus musculus [40] = test: Number of Plasmodium berghei infected mice died on day 16 at 160 mg/kg; format: functional; in short: as §1
Mus musculus [41] = test: Number of Plasmodium berghei infected mice died on day 14 at 40 mg/kg; format: functional; in short: as §1
Mus musculus [42] = test: Number of Plasmodium berghei infected mice died at 640 mg/kg; Toxic; format: functional; in short: as §1
Mus musculus [43] = test: Number of Plasmodium berghei infected mice died on day 23 at 160 mg/kg; format: functional; in short: as §1
Mus musculus [44] = test: Number of Plasmodium berghei infected mice died on day 25 at 640 mg/kg; format: functional; in short: as §1
Mus musculus [45] = test: Number of Plasmodium berghei infected mice died on day 20 at 160 mg/kg; format: functional; in short: as §1
Mus musculus [46] = test: as §5; format: functional; remark: listed apart in the source
Mus musculus [47] = test: as §6; format: functional; remark: listed apart in the source
Mus musculus [48] = test: Number of Plasmodium berghei infected mice died on day 6 at 640 mg/kg; format: functional
Mus musculus [49] = test: Number of Plasmodium berghei infected mice cured after administration of 160 mg/kg dose; format: functional
Mus musculus [50] = test: as §2; format: functional; in short: as §1; remark: listed apart in the source
Mus musculus [51] = test: Number of Plasmodium berghei infected mice cured after administration of 640 mg/kg; format: functional
Mus musculus [52] = test: Number of Plasmodium berghei infected mice died on day 33 at 640 mg/kg; format: functional; in short: as §1
Mus musculus [53] = test: Number of Plasmodium berghei infected mice died on day 11 at 40 mg/kg; format: functional; in short: as §1
Mus musculus [54] = test: as §4; format: functional; remark: listed apart in the source
Mus musculus [55] = test: Number of Plasmodium berghei infected mice cured after administration of the dose 640 mg/kg; format: functional; in short: as §1
Mus musculus [56] = test: Number of Plasmodium berghei infected mice died on day 19 at 640 mg/kg; format: functional; in short: as §1
Mus musculus [57] = test: Number of Plasmodium berghei infected mice cured after administration of a compound dose 640 mg/kg; format: functional

Clc1ccc2c(NCCOCCNc3ccnc4cc(Cl)ccc34)ccnc2c1
Number (Mus musculus [1]): 1 | Number (Mus musculus [2]): 1 | Number (Mus musculus [3]): 1 | Number (Mus musculus [4]): 2 | Number (Mus musculus [5]): 1 | Number (Mus musculus [6]): 1 | Number (Mus musculus [7]): 3 | Number (Mus musculus [8]): 1 | IC50 (Plasmodium falciparum [9]): 0.089 µM | IC50 (Plasmodium falciparum [10]): 0.016 µM | Number (Mus musculus [11]): 1 | Number (Mus musculus [12]): 2 | IC50 (Plasmodium falciparum [13]): 20 µM | Number (Mus musculus [14]): 1

Clc1ccc2c(NCCCOCCCCOCCCNc3ccnc4cc(Cl)ccc34)ccnc2c1
Number (Mus musculus [1]): 1 | Number (Mus musculus [3]): 2 | Number (Mus musculus [4]): 2 | Number (Mus musculus [6]): 1 | Number (Mus musculus [7]): 1 | IC50 (Plasmodium falciparum [9]): 0.021 µM | Number (Mus musculus [15]): 3 | IC50 (Plasmodium falciparum [10]): 0.022 µM | Number (Mus musculus [16]): 1 | Number (Mus musculus [17]): 1 | Number (Mus musculus [18]): 1 | Number (Mus musculus [19]): 2 | IC50 (Plasmodium falciparum [13]): 19 µM

Clc1ccc2c(NCCN3CCN(c4ccnc5cc(Cl)ccc45)CC3)ccnc2c1
Number (Mus musculus [20]): 1 | Number (Mus musculus [21]): 2 | Number (Mus musculus [22]): 1 | Number (Mus musculus [23]): 3 | Number (Mus musculus [7]): 1 | IC50 (Plasmodium falciparum [9]): 0.009 µM | Number (Mus musculus [24]): 1 | Number (Mus musculus [25]): 1 | IC50 (Plasmodium falciparum [10]): 0.0012 µM | Number (Mus musculus [26]): 1 | Number (Mus musculus [27]): 1 | Number (Mus musculus [19]): 1 | Number (Mus musculus [28]): 1 | Number (Mus musculus [29]): 1 | Number (Mus musculus [30]): 1 | IC50 (Plasmodium falciparum [13]): 5 µM

Clc1ccc2c(NCCCCCCNCCCCCCNc3ccnc4cc(Cl)ccc34)ccnc2c1
Number (Mus musculus [31]): 1 | Number (Mus musculus [32]): 4 | Number (Mus musculus [33]): 2 | IC50 (Plasmodium falciparum [9]): 0.0054 µM | IC50 (Plasmodium falciparum [34]): 7 µM | IC50 (Plasmodium falciparum [10]): 0.011 µM | Number (Mus musculus [35]): 5 | Number (Mus musculus [36]): 3

CCN(CC)CCCC(C)Nc1ccnc2cc(Cl)ccc12 (stereo not drawn) [CHLOROQUINE]
Number (Mus musculus [37]): 1 | Number (Mus musculus [38]): 1 | Number (Mus musculus [39]): 1 | Number (Mus musculus [22]): 1 | Number (Mus musculus [40]): 1 | Number (Mus musculus [41]): 2 | Number (Mus musculus [42]): 3 | Number (Mus musculus [25]): 1 | Number (Mus musculus [43]): 1 | Number (Mus musculus [11]): 1 | Number (Mus musculus [44]): 1 | Number (Mus musculus [45]): 1

Clc1ccc2c(NCCCNCCNc3ccnc4cc(Cl)ccc34)ccnc2c1
Number (Mus musculus [46]): 4 | Number (Mus musculus [47]): 5 | Number (Mus musculus [6]): 1 | IC50 (Plasmodium falciparum [9]): 0.007 µM | IC50 (Plasmodium falciparum [10]): 0.026 µM | Number (Mus musculus [48]): 5 | IC50 (Plasmodium falciparum [13]): 16 µM

Clc1ccc2c(NCCOCCOCCNc3ccnc4cc(Cl)ccc34)ccnc2c1
Number (Mus musculus [31]): 2 | Number (Mus musculus [21]): 1 | Number (Mus musculus [49]): 1 | IC50 (Plasmodium falciparum [9]): 0.0099 µM | IC50 (Plasmodium falciparum [34]): 15 µM | IC50 (Plasmodium falciparum [10]): 0.0025 µM | Number (Mus musculus [50]): 3 | Number (Mus musculus [51]): 1 | Number (Mus musculus [19]): 2

CN(CCCNc1ccnc2cc(Cl)ccc12)CCCNc1ccnc2cc(Cl)ccc12
Number (Mus musculus [23]): 3 | Number (Mus musculus [4]): 1 | Number (Mus musculus [7]): 2 | IC50 (Plasmodium falciparum [9]): 0.0028 µM | IC50 (Plasmodium falciparum [10]): 0.0059 µM | Number (Mus musculus [11]): 2 | Number (Mus musculus [52]): 1 | Number (Mus musculus [53]): 1 | Number (Mus musculus [19]): 2 | Number (Mus musculus [28]): 1 | IC50 (Plasmodium falciparum [13]): 8 µM | Number (Mus musculus [54]): 1 | Number (Mus musculus [14]): 1

Clc1ccc2c(N3CCN(CN4CCN(c5ccnc6cc(Cl)ccc56)CC4)CC3)ccnc2c1
Number (Mus musculus [31]): 4 | Number (Mus musculus [32]): 1 | Number (Mus musculus [3]): 1 | Number (Mus musculus [40]): 1 | IC50 (Plasmodium falciparum [9]): > 1 µM | IC50 (Plasmodium falciparum [34]): > 2500 µM | IC50 (Plasmodium falciparum [10]): > 1 µM | Number (Mus musculus [55]): 3 | Number (Mus musculus [12]): 3

Clc1ccc2c(NCCCOCCOCCOCCCNc3ccnc4cc(Cl)ccc34)ccnc2c1
Number (Mus musculus [56]): 1 | Number (Mus musculus [57]): 3 | Number (Mus musculus [23]): 1 | Number (Mus musculus [7]): 1 | IC50 (Plasmodium falciparum [9]): 0.048 µM | IC50 (Plasmodium falciparum [34]): 20 µM | IC50 (Plasmodium falciparum [10]): 0.024 µM | Number (Mus musculus [18]): 2 | Number (Mus musculus [53]): 1 | Number (Mus musculus [19]): 3 | Number (Mus musculus [30]): 2 | Number (Mus musculus [14]): 1

— ChEMBL document CHEMBL1131162, “Bisquinolines. 2. Antimalarial N,N-bis(7-chloroquinolin-4-yl)heteroalkanediamines” (J Med Chem, 1998)
